# According to ChEMBL document CHEMBL3779820, “Discovery of a Novel Inhibitor of Histone Lysine-Specific Demethylase 1A (KDM1A/LSD1) as Orally Active Antitumor Agent” (J Med Chem, 2016):
# Activity calls are given as the source filed them. The rule behind the calls is not given here.
# How the values were obtained:
# [1] = molecular target: T1, Lysine-specific histone demethylase 2 (Homo sapiens, UniProt Q8NB78); assay: Inhibition of KDM1B (unknown origin)
# T1 sequence (Q8NB78 whole entry): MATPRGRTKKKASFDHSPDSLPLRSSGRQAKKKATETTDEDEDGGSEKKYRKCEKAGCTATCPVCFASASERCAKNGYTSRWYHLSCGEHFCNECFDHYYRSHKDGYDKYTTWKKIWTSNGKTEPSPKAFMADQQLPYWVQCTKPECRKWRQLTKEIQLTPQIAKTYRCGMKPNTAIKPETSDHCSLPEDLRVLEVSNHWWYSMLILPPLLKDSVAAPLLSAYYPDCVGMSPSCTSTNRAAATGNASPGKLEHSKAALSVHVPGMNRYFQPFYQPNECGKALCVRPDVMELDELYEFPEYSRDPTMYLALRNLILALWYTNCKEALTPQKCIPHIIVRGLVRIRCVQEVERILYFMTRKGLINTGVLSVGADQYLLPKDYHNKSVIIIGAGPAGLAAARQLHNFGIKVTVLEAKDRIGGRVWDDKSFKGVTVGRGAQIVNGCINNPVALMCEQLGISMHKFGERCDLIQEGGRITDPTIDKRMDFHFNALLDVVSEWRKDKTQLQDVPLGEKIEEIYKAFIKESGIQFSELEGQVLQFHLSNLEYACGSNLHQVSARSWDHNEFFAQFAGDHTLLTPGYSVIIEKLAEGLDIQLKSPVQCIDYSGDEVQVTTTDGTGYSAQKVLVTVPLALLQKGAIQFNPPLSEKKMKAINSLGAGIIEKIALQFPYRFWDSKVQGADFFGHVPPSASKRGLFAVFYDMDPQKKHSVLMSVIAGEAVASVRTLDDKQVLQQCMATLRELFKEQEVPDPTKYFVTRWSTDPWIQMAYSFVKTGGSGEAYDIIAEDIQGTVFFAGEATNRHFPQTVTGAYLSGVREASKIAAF
# [2] = Anticlonogenic activity against 129sv mouse APL blast cells assessed as inhibition of colony formation of cells at 0.25 uM measured after 7 days relative to control; format: functional; details: 168 h
# [3] = Anticlonogenic activity against human THP1 cells assessed as inhibition of colony formation of cells at 0.5 uM measured after 13 days relative to control; format: functional; details: THP-1, […]
# Summary of the method: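 THP-1 cells (RPMI, 10% FBS, 2 mM L-glutamine, 37°C, 5% CO2) plated at 250 cells/plate in enriched methylcellulose medium with compound at 0.5 µM for 13 days.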
# [4] = molecular target: Lysine-specific histone demethylase 1A (Homo sapiens) (UniProt O60341); assay: Inhibition of KDM1A in human NB4 cells assessed as increase in CD11b mRNA expression at biochemical IC50 measured after 24 hrs by RT-PCR analysis relative to control; format: cell-based; details: NB-4
# [5] = molecular target: Lysine-specific histone demethylase 1A (Homo sapiens) (UniProt O60341); assay: Inhibition of KDM1A in human NB4 cells assessed as increase in GFI1B mRNA expression at biochemical IC50 measured after 24 hrs by RT-PCR analysis relative to control; format: cell-based; details: NB-4
# LSD1/CoREST complex = LSD1/CoREST complex (Homo sapiens, UniProt O60341); assay: Inhibition of human recombinant KDM1A/CoREST expressed in Escherichia coli using mono-methylated H3-K4 peptide as substrate assessed as H2O2 release preincubated for 15 mins followed by substrate addition measured for 12 mins by fluorescence-based microplate reader analysis
# Summary of the method: (§1)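 Human recombinant KDM1A/CoREST, KDM1B, MAO A and MAO B used as enzyme sources; compounds incubated with the enzyme and results expressed as IC50.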
# [6] = molecular target: T2, Amine oxidase [flavin-containing] A (Homo sapiens, UniProt P21397); assay: Inhibition of human recombinant MAOA expressed in Pichia pastoris preincubated for 15 mins measured after 30 mins by bioluminescent-coupled assay; summary of the method: as §1
# T2 sequence (P21397 whole entry): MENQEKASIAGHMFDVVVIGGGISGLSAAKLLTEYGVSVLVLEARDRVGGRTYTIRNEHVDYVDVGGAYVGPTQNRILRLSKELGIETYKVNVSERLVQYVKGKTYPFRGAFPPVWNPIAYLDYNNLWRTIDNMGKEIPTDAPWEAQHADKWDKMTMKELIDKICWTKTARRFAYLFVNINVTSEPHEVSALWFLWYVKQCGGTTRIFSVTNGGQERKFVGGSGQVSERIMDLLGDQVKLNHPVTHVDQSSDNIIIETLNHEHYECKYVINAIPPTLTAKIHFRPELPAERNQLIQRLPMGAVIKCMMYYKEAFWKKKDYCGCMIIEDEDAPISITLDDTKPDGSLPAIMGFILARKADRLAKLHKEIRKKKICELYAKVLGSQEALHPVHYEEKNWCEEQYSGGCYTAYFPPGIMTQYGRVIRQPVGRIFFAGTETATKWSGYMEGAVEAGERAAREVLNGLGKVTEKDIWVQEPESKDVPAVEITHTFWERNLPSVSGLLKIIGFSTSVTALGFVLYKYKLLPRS
# THP-1 [7] = assay: Induction of differentiation of human THP1 cells assessed assessed as alteration in morphology of colonies after 13 days by May Grunwald-Giemsa staining based assay; format: functional, cell-based
# Summary of the method: (§2)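 THP-1 cells cultured 13 days in semisolid methylcellulose with compound at 0.5 µM; colony morphology imaged, and cells recovered at end of culture examined as May Grunwald-Giemsa-stained cytospin preparations.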
# [8] = Antitumor activity against 129SvEv mouse APL blast cells implanted in nonirradiated 129SvEv mouse assessed as increase in survival of leukemic mouse at 0.0125 mg/kg, ip administered for 5 days per week for 2 weeks by Kaplan-Meier plot analysis relative to vehicle control; format: functional
# Summary of the method: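 One million leukemic blasts from 129SvEv mice given iv to non-irradiated syngeneic recipients; groups of at least 6 mice randomized. Dosing began once blasts appeared in peripheral blood (about day 10). Drug dissolved in 40% PEG 400 in 5% glucose and given ip. Survival compared with the vehicle group by Kaplan–Meier analysis.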
# THP-1 [9] = assay: Induction of differentiation of human THP1 cells after 13 days by cytospin assay; format: functional, cell-based; summary of the method: as §2
# [10] = Cmax in CD1 mouse at 15 mg/kg, po administered as single dose; format: ADME, organism-based; parameters: dose 15 mg/kg, route oral; details: in vivo
# Summary of the method: (§3)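 Single dose to CD1 mice: 5 mg/kg iv in 5% glucose with 10% tween 80, or 15 mg/kg orally in 5% glucose with 40% PEG. Plasma parameters derived from concentration–time profiles.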
# [11] = molecular target: T3, Amine oxidase [flavin-containing] B (Homo sapiens, UniProt P27338); assay: Inhibition of human recombinant MAOB expressed in Pichia pastoris preincubated for 15 mins measured after 30 mins by bioluminescent-coupled assay; summary of the method: as §1
# T3 sequence (P27338 whole entry): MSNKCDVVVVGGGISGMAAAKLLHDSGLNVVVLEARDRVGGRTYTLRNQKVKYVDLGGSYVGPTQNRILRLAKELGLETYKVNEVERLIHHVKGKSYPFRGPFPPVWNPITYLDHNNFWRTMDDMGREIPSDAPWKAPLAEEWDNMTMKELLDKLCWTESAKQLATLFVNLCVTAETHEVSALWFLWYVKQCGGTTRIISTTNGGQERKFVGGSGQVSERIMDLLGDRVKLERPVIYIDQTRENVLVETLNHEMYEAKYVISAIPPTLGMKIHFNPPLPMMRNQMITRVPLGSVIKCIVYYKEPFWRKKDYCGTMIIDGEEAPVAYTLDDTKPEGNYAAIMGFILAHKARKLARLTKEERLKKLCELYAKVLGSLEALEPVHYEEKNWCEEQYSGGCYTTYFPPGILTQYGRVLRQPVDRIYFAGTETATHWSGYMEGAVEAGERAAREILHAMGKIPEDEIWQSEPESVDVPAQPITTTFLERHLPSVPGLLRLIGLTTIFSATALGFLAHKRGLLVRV
# [12] = Antitumor activity against 129SvEv mouse APL blast cells implanted in nonirradiated 129SvEv mouse assessed as increase in survival of leukemic mouse at 27 mg/kg, po administered for 5 days per week for 2 weeks by Kaplan-Meier plot analysis relative to vehicle control; format: functional
# Summary of the method: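 Gavage in 40% PEG 400 in 5% glucose began once peripheral-blood blasts appeared (about day 10). Survival analysed by Kaplan–Meier versus vehicle. Separate arm for GFI1B: spleen cells taken after 3 days of dosing, qRT-PCR normalized to TBP.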
# [13] = Cmax in CD1 mouse at 5 mg/kg, iv administered as single dose; format: ADME, organism-based; parameters: dose 5 mg/kg, route intravenous; details: in vivo; summary of the method: as §3
# [14] = Clearance in CD1 mouse at 5 mg/kg, iv administered as single dose; format: ADME, organism-based; details: in vivo; summary of the method: as §3
# [15] = Half life in CD1 mouse at 5 mg/kg, iv administered as single dose; format: ADME, organism-based; details: in vivo; summary of the method: as §3
# Mus musculus [16] = assay: Terminal volume of distribution in CD1 mouse at 5 mg/kg, iv administered as single dose; format: ADME, organism-based; details: in vivo; summary of the method: as §3
# [17] = Tmax in CD1 mouse at 15 mg/kg, po administered as single dose; format: ADME, organism-based; details: in vivo; summary of the method: as §3
# Mus musculus [18] = assay: Toxicity in nonirradiated 129SvEv mouse implanted with 129SvEv mouse APL blast cells assessed as change in body weight at 27 mg/kg, po administered for 5 days per week for 2 weeks measured during compound dosing; format: organism-based; details: in vivo
# [19] = AUC (0 to infinity) in CD1 mouse at 5 mg/kg, iv administered as single dose; format: ADME, organism-based; parameters: dose 5 mg/kg, time infinity, route intravenous; details: in vivo; summary of the method: as §3
# [20] = AUC (0 to infinity) in CD1 mouse at 15 mg/kg, po administered as single dose; format: ADME, organism-based; parameters: dose 15 mg/kg, time infinity, route oral; details: in vivo; summary of the method: as §3
# [21] = Oral bioavailability in CD1 mouse at 15 mg/kg administered as single dose; format: ADME, organism-based; details: in vivo; summary of the method: as §3
# Homo sapiens = organism: Homo sapiens; assay: Selectivity ratio of IC50 for human recombinant MAOA expressed in Pichia pastoris to IC50 for human recombinant KDM1A/CoREST expressed in Escherichia coli
SMILES,IC50 [1] [µM],inhibition at 0.25 µM [2] [%],fold change (FC) [4],fold change (FC) [5],IC50 (LSD1/CoREST complex) [µM],IC50 [6] [µM],IC50 [11] [µM],also measured
N[C@@H]1C[C@H]1c1ccc(NC(=O)c2ccccc2)cc1,58.3,73,–,–,–,–,–,inhibition at 0.5 µM [3]: 8%
CN1CCN(c2ccc(C(=O)Nc3ccc([C@H]4C[C@@H]4N)cc3)cc2)CC1,–,–,3.1,3,0.23,–,–,–
CN1CCN(c2ccc(C(=O)Nc3ccc([C@@H]4C[C@H]4N)cc3)cc2)CC1 [listing 1 of 2 here],–,–,–,–,0.084,–,–,–
N[C@H]1CC[C@H](N[C@@H]2C[C@H]2c2ccccc2)CC1,43.4,84,5.1,7,–,48.4,–,Activity (THP-1 [7]): Active; inhibition at 0.5 µM [3]: 58%; Activity [8]: 14%; Activity (THP-1 [9]): Active
CN1CCN(c2ccc(C(=O)Nc3ccc([C@@H]4C[C@H]4N)cc3)cc2)CC1 [listing 2 of 2 here],–,–,3.9,4.2,–,–,–,–
Cl.N[C@@H]1C[C@H]1c1ccc(NC(=O)c2cccc(N3CCOC3=O)c2)cc1 (racemic),12.6,79,2.9,4.3,0.028,0.0905,80.2,Cmax [10]: 1140 nM; Activity [12]: 15%; Activity (THP-1 [7]): Active; Cmax [13]: 3650 nM; inhibition at 0.5 µM [3]: 51%; clearance [14]: 49.7 mL/min/kg; half-life [15]: 1.92 h; Vz/F (Mus musculus [16]): 8.45 L/kg; Tmax [17]: 0.667 h; Activity (Mus musculus [18]): Non-toxic; Activity (THP-1 [9]): Active; AUC(0-inf) [19]: 4.62 µM·h; AUC(0-inf) [20]: 7.12 µM·h; bioavailability [21]: 55.8%
N[C@@H]1C[C@H]1c1ccc(NC(=O)c2ccc(-c3ccoc3)cc2)cc1 (racemic),51,–,–,–,0.0225,0.04,0.087,–
N[C@@H]1C[C@H]1c1ccc(NC(=O)c2ccc(N3CCOC3=O)cc2)cc1 (racemic),–,–,–,–,0.0335,0.0297,1.6,–
N[C@@H]1C[C@H]1c1ccc(NC(=O)c2cccc(NC(=O)OCc3ccccc3)c2)cc1 (racemic),11.6,–,–,–,0.0426,0.025,> 100,–
CN1CCN(c2ccc(C(=O)Nc3ccc([C@@H]4C[C@H]4N)cc3)cc2)CC1.Cl.Cl (racemic),–,–,–,–,0.189,–,–,Tmax [17]: 12 h
N[C@@H]1C[C@H]1c1ccc(NC(=O)c2ccc(N3CCOCC3)cc2)cc1 (racemic),74.7,–,–,–,0.0615,0.0548,0.6,–
CN1CCC(c2ccc(C(=O)Nc3ccc([C@@H]4C[C@H]4N)cc3)cc2)CC1.Cl (racemic),–,–,3.4,4.1,0.0512,–,–,Tmax [17]: 18 h
CN1CCN(c2ccc(C(=O)Nc3ccc([C@@H]4C[C@H]4N)cc3)cc2)CC1 (racemic),–,–,3.2,4.9,–,–,–,–
N[C@@H]1C[C@H]1c1ccc(NC(=O)c2ccc(N3CCOCC3)c(NC(=O)OCc3ccccc3)c2)cc1 (relative stereo),5.7,59,3.8,4.8,0.0614,0.193,62.9,–
N[C@@H]1C[C@H]1c1ccc(NC(=O)c2ccc(N3CCCCC3)c(NC(=O)OCc3ccccc3)c2)cc1 (relative stereo),–,–,–,–,0.307,–,–,–
CN1CCN(c2ccc(C(=O)Nc3ccc([C@@H]4C[C@H]4N)cc3)cc2NC(=O)OCc2ccccc2)CC1 (relative stereo),4.3,57,3,4.5,–,1,> 100,Ratio IC50 (Homo sapiens): > 10
N[C@@H]1C[C@H]1c1ccc(NC(=O)c2ccc(NC(=O)OCc3ccccc3)c(N3CCOCC3)c2)cc1 (relative stereo),14.9,57,3.2,5.6,–,0.345,27.8,–
